Measurements reported in ChEMBL document CHEMBL3992570, “Integrated Platform for Expedited Synthesis-Purification-Testing of Small Molecule Libraries” (ACS Med Chem Lett, 2017).

Legend:
Polycomb protein EED [1] = target: T1, Polycomb protein EED (Homo sapiens, UniProt O75530); assay: Inhibition of pyrrolidine inhibitor-based oregon-green probe binding to GST-tagged EED (unknown origin) after 1 hr by assay explorer integrated LanthaScreen TR-FRET assay
How it was run: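 On the integrated platform, HPLC fractions were quantified by charged aerosol detection (calibrated with ketoprofen) and dissolved in DMSO to 10 mM stocks. An 11-point, 3-fold serial dilution followed. 50 nL of each dilution was pin-transferred into 10 µL assay buffer (0.5% DMSO final) and incubated 1 h at 25 °C. TR-FRET was read on EnVision, and activity was obtained by curve fitting.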

Polycomb protein EED [2] = target: T1, Polycomb protein EED; assay: Inhibition of pyrrolidine inhibitor-based oregon-green probe binding to GST-tagged EED (unknown origin) after 1 hr by LanthaScreen TR-FRET assay
How it was run: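 Compounds were made, purified and tested conventionally as separate steps, under the same assay conditions as the integrated run. Compound in DMSO was added to assay buffer (0.5% DMSO final) and incubated 1 h at 25 °C. The TR-FRET signal was read on a plate reader, and activity was derived by curve fitting.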

T1 sequence (O75530 whole entry): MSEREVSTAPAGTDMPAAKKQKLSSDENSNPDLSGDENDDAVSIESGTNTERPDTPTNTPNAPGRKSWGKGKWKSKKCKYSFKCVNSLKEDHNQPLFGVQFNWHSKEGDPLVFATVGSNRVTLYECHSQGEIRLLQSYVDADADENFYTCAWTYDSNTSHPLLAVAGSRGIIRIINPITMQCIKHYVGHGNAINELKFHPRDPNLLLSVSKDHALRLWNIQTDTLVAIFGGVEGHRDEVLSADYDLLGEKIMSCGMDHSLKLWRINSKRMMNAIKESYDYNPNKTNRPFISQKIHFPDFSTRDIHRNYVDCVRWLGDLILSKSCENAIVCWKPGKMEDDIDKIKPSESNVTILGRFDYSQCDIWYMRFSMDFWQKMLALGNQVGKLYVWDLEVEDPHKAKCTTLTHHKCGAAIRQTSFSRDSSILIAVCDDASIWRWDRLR

CC(=O)N[C@H]1CCN(c2ccc([C@H]3CN(Cc4c(C)cccc4F)C[C@@H]3N(C)C)cc2)C1
IC50 (Polycomb protein EED [1]): 90 nM | IC50 (Polycomb protein EED [2]): 240 nM

Cc1cccc(F)c1CN1C[C@H](c2ccc(N3CCN(S(=O)(=O)c4cccc(F)c4)CC3)cc2)[C@@H](N(C)C)C1
IC50 (Polycomb protein EED [1]): 40 nM | IC50 (Polycomb protein EED [2]): 50 nM

Cc1cccc(F)c1CN1C[C@H](c2ccc(N3CCN(c4ccccc4S(C)(=O)=O)CC3)cc2)[C@@H](N(C)C)C1
IC50 (Polycomb protein EED [1]): 70 nM | IC50 (Polycomb protein EED [2]): 190 nM

Cc1cccc(F)c1CN1C[C@H](c2ccc(N3CCN(c4ccncc4)CC3)cc2)[C@@H](N(C)C)C1
IC50 (Polycomb protein EED [1]): 10 nM | IC50 (Polycomb protein EED [2]): 10 nM

Cc1ccc(N2CCN(c3ccc([C@H]4CN(Cc5c(C)cccc5F)C[C@@H]4N(C)C)cc3)CC2)cc1
IC50 (Polycomb protein EED [1]): 150 nM | IC50 (Polycomb protein EED [2]): 220 nM

Cc1cccc(F)c1CN1C[C@H](c2ccc(N3CCC(N(C)C)CC3)cc2)[C@@H](N(C)C)C1
IC50 (Polycomb protein EED [1]): 40 nM | IC50 (Polycomb protein EED [2]): 100 nM

Cc1cccc(F)c1CN1C[C@H](c2ccc(N3CCC(C)CC3)cc2)[C@@H](N(C)C)C1
IC50 (Polycomb protein EED [1]): 40 nM | IC50 (Polycomb protein EED [2]): 140 nM

Cc1cc([C@H]2CN(Cc3c(C)cccc3F)C[C@@H]2N(C)C)ccc1C(=O)N1CCN(CCO)CC1
IC50 (Polycomb protein EED [1]): 270 nM | IC50 (Polycomb protein EED [2]): 380 nM

Cc1cc([C@H]2CN(Cc3c(C)cccc3F)C[C@@H]2N(C)C)ccc1C(=O)NCc1ccccn1
IC50 (Polycomb protein EED [1]): 70 nM | IC50 (Polycomb protein EED [2]): 80 nM

Cc1cccc(F)c1CN1C[C@H](c2ccc(N3CCC(N4CCOCC4)CC3)cc2)[C@@H](N(C)C)C1
IC50 (Polycomb protein EED [1]): 40 nM | IC50 (Polycomb protein EED [2]): 60 nM

Cc1cc([C@H]2CN(Cc3c(C)cccc3F)C[C@@H]2N(C)C)ccc1C(=O)Nc1cccnc1
IC50 (Polycomb protein EED [1]): 80 nM | IC50 (Polycomb protein EED [2]): 100 nM

CC(=O)N[C@@H]1CCN(c2ccc([C@H]3CN(Cc4c(C)cccc4F)C[C@@H]3N(C)C)cc2)C1
IC50 (Polycomb protein EED [1]): 160 nM

Cc1cccc(F)c1CN1C[C@H](c2ccc(N3CCN(c4nccs4)CC3)cc2)[C@@H](N(C)C)C1
IC50 (Polycomb protein EED [1]): 30 nM | IC50 (Polycomb protein EED [2]): 40 nM

Cc1cccc(F)c1CN1C[C@H](c2ccc(N3CCC(C#N)CC3)cc2)[C@@H](N(C)C)C1
IC50 (Polycomb protein EED [1]): 70 nM | IC50 (Polycomb protein EED [2]): 140 nM

Cc1cccc(F)c1CN1C[C@H](c2ccc(N(C)C3CCN(C)CC3)cc2)[C@@H](N(C)C)C1
IC50 (Polycomb protein EED [1]): 90 nM | IC50 (Polycomb protein EED [2]): 350 nM

CCN(CC)C(=O)c1ccc([C@H]2CN(Cc3c(C)cccc3F)C[C@@H]2N(C)C)cc1C
IC50 (Polycomb protein EED [1]): 100 nM | IC50 (Polycomb protein EED [2]): 250 nM

Cc1cc([C@H]2CN(Cc3c(C)cccc3F)C[C@@H]2N(C)C)ccc1C(=O)N1CCN(C)CC1
IC50 (Polycomb protein EED [1]): 260 nM | IC50 (Polycomb protein EED [2]): 480 nM

Cc1cc([C@H]2CN(Cc3c(C)cccc3F)C[C@@H]2N(C)C)ccc1C(=O)NCc1ccncc1
IC50 (Polycomb protein EED [1]): 70 nM | IC50 (Polycomb protein EED [2]): 110 nM

Cc1cccc(F)c1CN1C[C@H](c2ccc(N3CCn4ccnc4C3)cc2)[C@@H](N(C)C)C1
IC50 (Polycomb protein EED [1]): 70 nM | IC50 (Polycomb protein EED [2]): 100 nM

Cc1cc([C@H]2CN(Cc3c(C)cccc3F)C[C@@H]2N(C)C)ccc1C(=O)N(C)C
IC50 (Polycomb protein EED [1]): 110 nM | IC50 (Polycomb protein EED [2]): 180 nM

Cc1cccc(F)c1CN1C[C@H](c2ccc(N3CCN(c4ccccc4)CC3)cc2)[C@@H](N(C)C)C1
IC50 (Polycomb protein EED [1]): 50 nM | IC50 (Polycomb protein EED [2]): 90 nM

Cc1cc([C@H]2CN(Cc3c(C)cccc3F)C[C@@H]2N(C)C)ccc1C(=O)NCCN(C)C
IC50 (Polycomb protein EED [1]): 80 nM | IC50 (Polycomb protein EED [2]): 150 nM

Cc1ccc(S(=O)(=O)N2CCN(c3ccc([C@H]4CN(Cc5c(C)cccc5F)C[C@@H]4N(C)C)cc3)CC2)cc1
IC50 (Polycomb protein EED [1]): 50 nM | IC50 (Polycomb protein EED [2]): 80 nM

CC(=O)NC1CCN(c2ccc([C@H]3CN(Cc4c(C)cccc4F)C[C@@H]3N(C)C)cc2)CC1
IC50 (Polycomb protein EED [1]): 40 nM | IC50 (Polycomb protein EED [2]): 160 nM
